# Laboratory results from PMC10432884 (Clinical and Translational Science, 2023).
# Read-outs that look alike come from different tables or passages of the source.
# Tests used:
# [1] = SAD phase pharmacokinetics; assay type: in vivo, human; conditions: for Tmax: human, plasma, oral, Median T max, range
# In short: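 Single oral doses of 0.3–50 mg after ≥10 h fast. Plasma (K-EDTA) was sampled predose and […]; urine was collected for 48 h. Assay was validated LC-MS/MS (plasma LLOQ 1.00 ng/mL; below-LLOQ set to 0). AUClast, Cmax and Tmax were derived at all doses; AUCinf, clearance and t1/2 from 10 mg upward. Urinary excretion and renal clearance were also derived. Steady-state time was estimated from these SAD data.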
# [2] = FI phase pharmacokinetics; assay type: in vivo, human
# In short: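 Open-label, randomized two-period crossover in 14 healthy subjects. Each received a single 10 mg oral tablet fasted, or ~30 min after a high-fat meal (800–1000 kcal). Washout was 21 days. Plasma (K-EDTA) was sampled predose and 15 min–48 h postdose, plus days 7 and 14 (period 1) and days 5 and 9 (period 2), and assayed by validated LC-MS/MS (LLOQ 1.00 ng/mL). Cmax, AUCτ and AUCinf were compared by ANOVA (food, sequence, period fixed; subject-within-sequence random).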
# healthy subjects [3] = assay: SAD phase blood pressure; assay type: in vivo, human; conditions: for Mean SBP, LSMs difference from placebo: over 48 h
# [4] = First-in-human trial, all phases: overall pharmacokinetics; assay type: in vivo
# healthy subjects [5] = tested on: healthy subjects
# [6] = dogs, preclinical experiments, cited from earlier work
# rodents [7] = conditions: treated rodents; cited from earlier work
# rodents [8] = conditions: in vivo; cited from earlier work
# [9] = SAD pooled zagociguat group (n = 42)
smiles,measurement,setting,value
"Fc1ccccc1Cc1nc(-c2nc(C(F)(F)F)n[nH]2)cn2ccnc12 [zagociguat, 8‐(2‐fluorobenzyl)‐6‐(3‐(trifluoromethyl)‐1H‐1,2,4‐triazol‐5‐yl)imidazo[1,2‐a]pyrazine]",Tmax,[1]; SAD doses of 0.3–3 mg,0.5 to 2.1 h
same,Tmax,[1]; SAD doses of 10–50 mg,3.5 to 5 h
same,Estimated time to steady-state,[1]; preliminary PK data from the SAD phase,11 days
same,Food effect,"[2]; FI 10 mg, high-fat meal vs fasted",no food effects were observed
same,C max LSM ratio fed vs. fasted,"[2]; FI 10 mg, 95% CI: 0.94, 1.03",0.99
same,Plasma concentration in predose samples of second treatment period,"[2]; FI, 21-day washout, limit of quantification 1.00 ng/mL",below the limit of quantification
same,"Mean SBP, LSMs difference from placebo","healthy subjects [3]; SAD 3 mg, 95% CI: −9.8, −0.1, p = 0.047",−4.9 mmHg
same,"Mean SBP, LSMs difference from placebo","healthy subjects [3]; SAD 50 mg, 95% CI: −10.0, −0.5, p = 0.032",−5.2 mmHg
same,DBP change,healthy subjects [3]; SAD all dose groups,no decreases
same,SBP change,"healthy subjects [3]; SAD other dose groups (1, 10, 20, 30 mg)",No decreases
same,half-life,"[4]; human, plasma, oral",52.8 to 67.1 h
same,Exposure vs dose,[4]; single and multiple escalating doses,increased in a dose‐proportional manner
same,Subjects discontinued from study drug due to ≥1 TEAE,healthy subjects [5]; SAD 0.3 mg (n = 6),0 n
same,Subjects with ≥1 SAE,healthy subjects [5]; SAD 0.3 mg (n = 6),0 n
same,Subjects with ≥1 TEAE,healthy subjects [5]; SAD 0.3 mg (n = 6),2 (33.3%) n (%)
same,Subjects with ≥1 study drug related TEAE,healthy subjects [5]; SAD 0.3 mg (n = 6),2 n
same,TEAEs,healthy subjects [5]; SAD 0.3 mg (n = 6),5 n
same,Subjects discontinued from study drug due to ≥1 TEAE,healthy subjects [5]; SAD 1 mg (n = 6),0 n
same,Subjects with ≥1 SAE,healthy subjects [5]; SAD 1 mg (n = 6),0 n
same,Subjects with ≥1 TEAE,healthy subjects [5]; SAD 1 mg (n = 6),2 (33.3%) n (%)
same,Subjects with ≥1 study drug related TEAE,healthy subjects [5]; SAD 1 mg (n = 6),1 n
same,TEAEs,healthy subjects [5]; SAD 1 mg (n = 6),5 n
same,Orthostatic hypotension TEAE,healthy subjects [5]; SAD 3 mg,One
same,Subjects discontinued from study drug due to ≥1 TEAE,healthy subjects [5]; SAD 3 mg (n = 6),0 n
same,Subjects with ≥1 SAE,healthy subjects [5]; SAD 3 mg (n = 6),0 n
same,Subjects with ≥1 TEAE,healthy subjects [5]; SAD 3 mg (n = 6),3 (50.0%) n (%)
same,Subjects with ≥1 study drug related TEAE,healthy subjects [5]; SAD 3 mg (n = 6),2 n
same,TEAEs,healthy subjects [5]; SAD 3 mg (n = 6),7 n
same,Subjects discontinued from study drug due to ≥1 TEAE,healthy subjects [5]; SAD 10 mg (n = 6),0 n
same,Subjects with ≥1 SAE,healthy subjects [5]; SAD 10 mg (n = 6),0 n
same,Subjects with ≥1 TEAE,healthy subjects [5]; SAD 10 mg (n = 6),2 (33.3%) n (%)
same,Subjects with ≥1 study drug related TEAE,healthy subjects [5]; SAD 10 mg (n = 6),2 n
same,TEAEs,healthy subjects [5]; SAD 10 mg (n = 6),7 n
same,Subjects discontinued from study drug due to ≥1 TEAE,healthy subjects [5]; SAD 20 mg (n = 6),0 n
same,Subjects with ≥1 SAE,healthy subjects [5]; SAD 20 mg (n = 6),0 n
same,Subjects with ≥1 TEAE,healthy subjects [5]; SAD 20 mg (n = 6),3 (50.0%) n (%)
same,Subjects with ≥1 study drug related TEAE,healthy subjects [5]; SAD 20 mg (n = 6),2 n
same,TEAEs,healthy subjects [5]; SAD 20 mg (n = 6),5 n
same,Subjects discontinued from study drug due to ≥1 TEAE,healthy subjects [5]; SAD 30 mg (n = 6),0 n
same,Subjects with ≥1 SAE,healthy subjects [5]; SAD 30 mg (n = 6),0 n
same,Subjects with ≥1 TEAE,healthy subjects [5]; SAD 30 mg (n = 6),5 (83.3%) n (%)
same,Subjects with ≥1 study drug related TEAE,healthy subjects [5]; SAD 30 mg (n = 6),5 n
same,TEAEs,healthy subjects [5]; SAD 30 mg (n = 6),13 n
same,Subjects with gastrointestinal (GI)-related TEAEs,healthy subjects [5]; SAD 50 mg (4/6 subjects),66.7%
same,Subjects discontinued from study drug due to ≥1 TEAE,healthy subjects [5]; SAD 50 mg (n = 6),0 n
same,Subjects with ≥1 SAE,healthy subjects [5]; SAD 50 mg (n = 6),0 n
same,Subjects with ≥1 TEAE,healthy subjects [5]; SAD 50 mg (n = 6),5 (83.3%) n (%)
same,Subjects with ≥1 study drug related TEAE,healthy subjects [5]; SAD 50 mg (n = 6),3 n
same,TEAEs,healthy subjects [5]; SAD 50 mg (n = 6),15 n
same,Subjects with gastrointestinal (GI)-related TEAEs,healthy subjects [5]; SAD all cohorts except 50 mg (1/6 subjects each),16.7%
same,Subjects with at least one dizziness TEAE,"healthy subjects [5]; SAD all zagociguat-treated subjects (8 of 42), none on placebo",19.0%
same,Subjects discontinued from study drug due to ≥1 TEAE,healthy subjects [5]; [9],0 n
same,Subjects with ≥1 SAE,healthy subjects [5]; [9],0 n
same,Subjects with ≥1 TEAE,healthy subjects [5]; [9],22 (52.4%) n (%)
same,Subjects with ≥1 study drug related TEAE,healthy subjects [5]; [9],17 n
same,TEAEs,healthy subjects [5]; [9],57 n
same,Tolerability,healthy subjects [5]; single doses up to 50 mg,well‐tolerated with no safety signals
same,CSF/free plasma ratio,[6]; 1 h after oral 1 mg/kg,0.45
same,CSF/free plasma ratio,[6]; 2 h after oral 1 mg/kg,0.32
same,CSF/free plasma ratio,[6]; 4 h after oral 1 mg/kg,0.3
same,CSF/free plasma ratio,[6]; 8 h after oral 1 mg/kg,0.28
same,cGMP concentrations in CSF,rodents [7],increases in cGMP concentrations
same,qEEG gamma band power,rodents [8],increased gamma band power
